Source: ChEMBL document CHEMBL4350999, “Enhanced tumor retention of NTSR1-targeted agents by employing a hydrophilic cysteine cathepsin inhibitor” (Eur J Med Chem, 2019)
Calls of active or inactive are those of the source. The calls are words filed in the database; no cut-off is given here.

How the values were obtained:
[1] = Drug internalization in cytoplasm of human HT-29 cells within 2 hrs using Eu labelled compound by lysotracker green staining confocal microscopic analysis; type: ADME, subcellular; details: ht-29, 2 h
Procedure, shortened: (§1)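 HT-29 cells (1.25 × 10^5/well) incubated 2 h at 37 °C with natEu conjugate (5 μM), with or without N1 (20 μM). Lysotracker Green (100 nM) added for 1 h; cells washed, formaldehyde-fixed and imaged confocally at 405/488 nm excitation. Mean pixel intensity normalized to cell count.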

[2] = Drug localization in endolysosomal vesicles of human HT-29 cells measured at 2 hrs using Eu labelled compound by lysotracker green staining based confocal microscopic analysis; type: ADME, subcellular; details: ht-29, 2 h; procedure, shortened: as §1
[3] = Stability of 177Lu labelled compound in human serum assessed as parent compound remaining at 37 degC after 24 hrs by RP-HPLC analysis; type: ADME, cell-free; details: read-out: Stability
Procedure, shortened: (§2)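 Radioconjugate (1.5 mCi, 55.5 MBq) was incubated in 300 μL human serum at 37 °C. At 1, 3 and 24 h, acetonitrile was added and samples were spun at 12,000×g for 5 min. Supernatant was dried under nitrogen, reconstituted in water and analyzed by radio-HPLC.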

Procathepsin L = Procathepsin L (Homo sapiens, UniProt P07711); assay: Binding affinity to human liver cathepsin L assessed as protein-conjugate adduct formation incubated for 30 mins using 177Lu labelled compound by SDS-PAGE analysis
Chain of Procathepsin L (P07711 114-333 limits assumed): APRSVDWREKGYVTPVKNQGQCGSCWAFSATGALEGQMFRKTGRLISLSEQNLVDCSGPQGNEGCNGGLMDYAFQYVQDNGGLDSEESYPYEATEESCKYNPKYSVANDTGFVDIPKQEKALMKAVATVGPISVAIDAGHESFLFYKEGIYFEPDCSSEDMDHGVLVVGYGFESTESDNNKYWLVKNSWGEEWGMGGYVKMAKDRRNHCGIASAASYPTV
Procedure, shortened: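 Purified human liver CatB or CatL (3 nM) in 50 mM sodium acetate/1 mM EDTA pH 5.0 incubated 30 min with 177Lu conjugate (500,000 cpm) in Tris/MgCl2/DTT buffer pH 5.5, alone or with E-64 (10 μM) or N1 (20 μM). Mixtures heated 85 °C 2 min, run on 16% tris-glycine gel at 110 V for 90 min, and read by phosphor autoradiography.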

[4] = Stability of 177Lu labelled compound in human serum assessed as parent compound remaining at 37 degC after 3 hrs by RP-HPLC analysis; type: ADME, cell-free; details: read-out: Stability; procedure, shortened: as §2
[5] = Drug internalization in human HT-29 cells assessed as efflux fraction measured at 2 hrs using 177Lu labelled compound by gamma counter method; type: ADME, cell-based; details: ht-29, 2 h
Procedure, shortened: (§3)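 HT-29 cells (~1 × 10^6) loaded 2 h at 37 °C with 177Lu conjugate (100,000 cpm), washed, then given fresh medium. Medium collected and replaced at 1, 2, 4, 8, 24 h and gamma-counted; cells lysed in 10% SDS at 24 h. Efflux expressed as % of total internalized activity (effluxed + cell-retained); n = 3.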

[6] = Drug retention in liver of mouse xenografted with human HT-29 cells assessed as tissue-conjugate adduct formation at 29.6 MBq measured after 72 hrs using 177Lu labelled compound by SDS-PAGE analysis; type: ADME, tissue-based; details: in vivo
Procedure, shortened: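 HT-29 xenograft mice given 800 μCi (29.6 MBq) 177Lu conjugate i.v. and killed at 72 h. Tumor, liver and kidney homogenized in RIPA with protease inhibitor and supernatants run on SDS-PAGE autoradiography. Other supernatant aliquots filtered through 10 kDa MWCO devices to give the % macromolecule-associated radioactivity; n = 3.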

[7] = molecular target: Neurotensin receptor type 1 (Homo sapiens, UniProt P30989); assay: Substrate activity at neurotensin receptor in human HT-29 cells assessed as reduction in drug uptake in presence of NTRS1 peptide N1 using Eu labelled compound measured at 2 hrs by lysotracker green staining based confocal microscopic analysis; type: cell-based; design: scale not given: the % may be the effect or the level left
Chain of Neurotensin receptor type 1 (P30989 whole entry): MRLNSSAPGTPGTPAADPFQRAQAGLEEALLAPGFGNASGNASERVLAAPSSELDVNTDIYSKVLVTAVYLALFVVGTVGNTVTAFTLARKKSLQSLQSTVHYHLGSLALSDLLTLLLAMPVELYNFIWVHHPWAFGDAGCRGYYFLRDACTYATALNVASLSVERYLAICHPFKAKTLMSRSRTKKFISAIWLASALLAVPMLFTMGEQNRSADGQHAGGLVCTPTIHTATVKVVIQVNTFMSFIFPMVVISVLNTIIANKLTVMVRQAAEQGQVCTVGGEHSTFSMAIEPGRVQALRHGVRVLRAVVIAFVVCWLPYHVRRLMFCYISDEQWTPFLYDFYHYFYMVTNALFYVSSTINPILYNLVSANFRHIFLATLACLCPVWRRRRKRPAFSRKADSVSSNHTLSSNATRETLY
Procedure, shortened: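 HT-29 cells (1.25 × 10^5/well) were given natEu-labeled conjugate (5 μM) with or without NTSR1 peptide N1 (20 μM) for 2 h at 37 °C. LysoTracker Green (100 nM) was added for 1 h. Cells were PBS washed, formaldehyde fixed and imaged by confocal microscopy (ex 405 and 488 nm). Mean pixel intensity was normalized to cell count.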

[8] = Ratio of drug uptake in SCID mouse xenograted with human HT-29 cells assessed as tumour retention to drug uptake in muscle of SCID mouse xenografted with human HT-29 cells measured after 24 hrs using 177Lu labelled compound; type: ADME, tissue-based, Tumor/Muscle
Procedure, shortened: (§4)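 Female SCID mice (5 weeks old) received s.c. flank HT-29 cells (5 × 10^6 in Matrigel). At ~80 mm3, two weeks later, mice were randomized and given 10 μCi (0.37 MBq) of purified 177Lu conjugate i.v. by tail vein. Mice were killed at 4, 24 or 72 h. Tissues were weighed and gamma counted as %ID/g, mean ± SD, n = 5. Tumor-to-tissue ratios were calculated.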

[9] = Ratio of drug uptake in SCID mouse xenograted with human HT-29 cells assessed as tumour retention to drug uptake in large intestine of SCID mouse xenografted with human HT-29 cells measured after 4 hrs using 177Lu labelled compound; type: ADME, tissue-based, Tumor/Large intestine; procedure, shortened: as §4
[10] = Ratio of drug uptake in SCID mouse xenograted with human HT-29 cells assessed as tumour retention to drug uptake in large intestine of SCID mouse xenografted with human HT-29 cells measured after 72 hrs using 177Lu labelled compound; type: ADME, tissue-based, Tumor/Large intestine; procedure, shortened: as §4
[11] = Ratio of drug uptake in SCID mouse xenograted with human HT-29 cells assessed as tumour retention to drug uptake in small intestine of SCID mouse xenografted with human HT-29 cells measured after 24 hrs using 177Lu labelled compound; type: ADME, tissue-based, Tumor/Small intestine; procedure, shortened: as §4
[12] = Ratio of drug uptake in SCID mouse xenograted with human HT-29 cells assessed as tumour retention to drug uptake in lung of SCID mouse xenografted with human HT-29 cells measured after 72 hrs using 177Lu labelled compound; type: ADME, tissue-based, Tumor/Lung; procedure, shortened: as §4
[13] = Ratio of drug uptake in SCID mouse xenograted with human HT-29 cells assessed as tumour retention to drug uptake in small intestine of SCID mouse xenografted with human HT-29 cells measured after 72 hrs using 177Lu labelled compound; type: ADME, tissue-based, Tumor/Small intestine; procedure, shortened: as §4
[14] = Ratio of drug uptake in SCID mouse xenograted with human HT-29 cells assessed as tumour retention to drug uptake in kidney of SCID mouse xenografted with human HT-29 cells measured after 24 hrs using 177Lu labelled compound; type: ADME, tissue-based, Tumor/Kidney; procedure, shortened: as §4
[15] = Ratio of drug uptake in SCID mouse xenograted with human HT-29 cells assessed as tumour retention to drug uptake in liver of SCID mouse xenografted with human HT-29 cells measured after 4 hrs using 177Lu labelled compound; type: ADME, tissue-based, Tumor/Liver; procedure, shortened: as §4
[16] = Drug internalization in human HT-29 cells assessed as efflux percentage measured at 24 hrs using 177Lu labelled compound by gamma counter method relative to control; type: ADME, cell-based; details: ht-29, 24 h; procedure, shortened: as §3
[17] = Ratio of drug uptake in SCID mouse xenograted with human HT-29 cells assessed as tumour retention to drug uptake in small intestine of SCID mouse xenografted with human HT-29 cells measured after 4 hrs using 177Lu labelled compound; type: ADME, tissue-based, Tumor/Small intestine; procedure, shortened: as §4
[18] = Ratio of drug uptake in SCID mouse xenograted with human HT-29 cells assessed as tumour retention to drug uptake in lung of SCID mouse xenografted with human HT-29 cells measured after 24 hrs using 177Lu labelled compound; type: ADME, tissue-based, Tumor/Lung; procedure, shortened: as §4
[19] = Ratio of drug uptake in SCID mouse xenograted with human HT-29 cells assessed as tumour retention to drug uptake in pancreas of SCID mouse xenografted with human HT-29 cells measured after 72 hrs using 177Lu labelled compound; type: ADME, tissue-based, Tumor/Pancreas; procedure, shortened: as §4

SMILES	Drug uptake [1]	Drug uptake [2]	remaining at 24 h [3] [%]	Activity (Procathepsin L)	remaining at 3 h [4] [%]	Drug uptake [5] [%]	Drug uptake [6]	Activity [7] [%]	Ratio [8]	Ratio [9]	Ratio [10]	Ratio [11]	Ratio [12]	Ratio [13]	Ratio [14]	Ratio [15]	Drug uptake [16] [%]	Ratio [17]	Ratio [18]	Ratio [19]
Cc1cc(O)cc(C)c1C[C@H](NC(=O)[C@@H]1CCCN1C(=O)[C@H](CCCNC(=N)N)NC(=O)[C@H](CCCNC(=N)N)N(C)C(=O)[C@@H]1CCCN1C(=O)[C@H](CCCCN)NC(=O)[C@@H](CO)NC(=O)[C@@H](CO)NC(=O)[C@@H](CO)NC(=O)[C@H](Cc1cn(CCNC(=O)[C@H](CCCNC(=N)N)NC(=O)[C@H](CC(C)C)NC(=O)CCC(=O)O)nn1)NC(=O)CN1CCN(CC(=O)O)CCN(CC(=O)O)CCN(CC(=O)O)CC1)C(=O)N[C@H](C(=O)N[C@@H](CC(C)C)C(=O)O)C(C)(C)C	Active	Active	49.5	inactive	74.3	32.3	Not Active	65	–	–	–	–	–	–	–	–	–	–	–	–
Cc1cc(C)c(C(=O)OCC(=O)[C@H](CCCCNC(=O)CNC(=O)[C@@H](CO)NC(=O)[C@@H](CO)NC(=O)[C@@H](CO)NC(=O)Cn2cc(C[C@H](NC(=O)CN3CCN(CC(=O)O)CCN(CC(=O)O)CCN(CC(=O)O)CC3)C(=O)N[C@H](CO)C(=O)N[C@H](CO)C(=O)N[C@H](CO)C(=O)N[C@@H](CCCCN)C(=O)N3CCC[C@H]3C(=O)N(C)[C@@H](CCCNC(=N)N)C(=O)N[C@@H](CCCNC(=N)N)C(=O)N3CCC[C@H]3C(=O)N[C@@H](Cc3c(C)cc(O)cc3C)C(=O)N[C@H](C(=O)N[C@@H](CC(C)C)C(=O)O)C(C)(C)C)nn2)NC(=O)[C@H](Cc2ccccc2)NC(=O)OCc2ccccc2)c(C)c1	–	–	–	–	–	–	–	–	30	2.7	1.9	2	2.6	0.9	0.15	0.2	39	1.3	2.2	6.5
Cc1cc(O)cc(C)c1C[C@H](NC(=O)[C@@H]1CCCN1C(=O)[C@H](CCCNC(=N)N)NC(=O)[C@H](CCCNC(=N)N)N(C)C(=O)[C@@H]1CCCN1C(=O)[C@H](CCCCN)NC(=O)[C@@H](CO)NC(=O)[C@@H](CO)NC(=O)[C@@H](CO)NC(=O)[C@H](Cc1cn(CCNC(=O)[C@H](CCCNC(=N)N)NC(=O)[C@H](CC(C)C)NC(=O)C2OC2C(=O)O)nn1)NC(=O)CN1CCN(CC(=O)O)CCN(CC(=O)O)CCN(CC(=O)O)CC1)C(=O)N[C@H](C(=O)N[C@@H](CC(C)C)C(=O)O)C(C)(C)C (stereo not given in full)	Active	Active	36.9	Active	65.6	27.3	Active	63.7	137	5.7	5.5	2	10	1.7	0.08	8.4	50	1.85	15	30
